The values that follow come from ChEMBL document CHEMBL4004794, “Identification of Neuroprotective Spoxazomicin and Oxachelin Glycosides via Chemoenzymatic Glycosyl-Scanning” (J Nat Prod, 2017).

SMILES strings stand for the structures. Calls of active or inactive are those of the source. The rule behind the calls is not given here.

The test system of experiment [1] is Hippocampal neurone. As to the kind of experiment: Neuroprotective activity against EtOH-induced cytotoxicity in Sprague-Dawley rat primary hippocampal neurons assessed as decrease in propidium iodide uptake at 1 uM after 48 hrs by fluorescence microscopic method. It is filed as functional, cell-based. Summed up: (§1)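 Rat hippocampus-derived primary cell cultures were exposed for 48 h to 100 mM EtOH, with or without compound (0.01–1.0 μM, dose–response). A DMSO control was included. Damage was read as propidium iodide uptake into compromised cells.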

Another experiment has as its system A549. As to the kind of experiment: Cytotoxicity against human A549 cells at <= 20 uM. It is filed as functional, cell-based. A digest of the protocol: (§2)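 Run in triplicate by the group's previously reported protocols. Compounds were tested up to 60–120 μM against bacteria and yeast, and up to 20 μM against non-small-cell lung A549 cells. Bacterial strains were S. aureus ATCC 6538, M. luteus NRRL B-287, E. coli NRRL B-3708 and S. enterica ATCC 10708. The yeast was S. cerevisiae ATCC 204508.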

Another experiment has as its system Micrococcus luteus. The experiment is described as follows: Antibacterial activity against Micrococcus luteus NRRL B-287 at <= 60 to 120 uM. In kind it is functional. A digest of the protocol: as §2
For another experiment, the system named is Escherichia coli. As to the kind of experiment: Antibacterial activity against Escherichia coli NRRL B-3708 at <= 60 to 120 uM. In kind it is functional. A digest of the protocol: as §2
A further experiment has as its system Staphylococcus aureus. The experiment is described as follows: Antibacterial activity against Staphylococcus aureus ATCC 6538 at <= 60 to 120 uM. It is filed as functional. Summed up:
as §2

The test system of a further experiment is Saccharomyces cerevisiae. As to the kind of experiment: Antifungal activity against Saccharomyces cerevisiae ATCC 204508 at <= 60 to 120 uM. It is filed as functional. Summed up: as §2
For experiment [2], the system named is Salmonella enterica subsp. enterica serovar Choleraesuis str. ATCC 10708. As to the kind of experiment: Antibacterial activity against Salmonella enterica ATCC 10708 at <= 60 to 120 uM. It is filed as functional. A digest of the protocol:
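Run in triplicate against S. enterica ATCC 10708, a strain obtained from ATCC. Compounds were tested at concentrations up to ≤60−120 μM.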

Experiment [3] concerns Hippocampal neurone. As to the kind of experiment: Neuroprotective activity against EtOH-induced cytotoxicity in Sprague-Dawley rat primary hippocampal neurons assessed as decrease in propidium iodide uptake at 0.01 to 0.1 uM after 48 hrs by fluorescence microscopic method. In kind it is functional, cell-based. A digest of the protocol: as §1
Experiment [4] concerns Hippocampal neurone. The experiment is described as follows: Neuroprotective activity against EtOH-induced cytotoxicity in Sprague-Dawley rat primary hippocampal neurons assessed as decrease in propidium iodide uptake at 0.1 to 1 uM after 48 hrs by fluorescence microscopic method. In kind it is functional, cell-based. Summed up: as §1
The test system of experiment [5] is Hippocampal neurone. The experiment is described as follows: Neuroprotective activity against EtOH-induced cytotoxicity in Sprague-Dawley rat primary hippocampal neurons assessed as decrease in propidium iodide uptake at 0.01 to 1 uM after 48 hrs by fluorescence microscopic method. It is filed as functional, cell-based. A digest of the protocol: as §1

As to `OC[C@@H]1COC(c2ccccc2O[C@@H]2O[C@H](CO)[C@@H](O)[C@H](O)[C@H]2O)=N1`, the result with Hippocampal neurone [1], in the experiment on A549, with Micrococcus luteus, with Escherichia coli, in the experiment on Staphylococcus aureus and in the experiment on Saccharomyces cerevisiae was inactive. In experiment [2], the result was inactive. In addition, the result with Hippocampal neurone [3] was Active.

Consider `C[C@@H](CO)NC(=O)c1ccccc1O[C@@H]1O[C@H](CO)[C@@H](O)[C@H](O)[C@H]1O`, for which the result (in the experiment on A549; in the experiment on Micrococcus luteus; in the experiment with Escherichia coli; in the experiment on Staphylococcus aureus; in the experiment with Saccharomyces cerevisiae; in [2]) was inactive.

For `C[C@H](CO)NC(=O)c1ccccc1O`, the result (in the experiment with A549; with Micrococcus luteus; in the experiment on Escherichia coli; in the experiment with Staphylococcus aureus; with Saccharomyces cerevisiae; in [2]) was inactive.

Take `NC(=O)[C@@H]1COC(c2ccccc2O[C@@H]2O[C@H](CO)[C@@H](O)[C@H](O)[C@H]2O)=N1`: the outcome (in the experiment on A549; with Micrococcus luteus; in the experiment with Escherichia coli; in the experiment with Staphylococcus aureus; in the experiment on Saccharomyces cerevisiae; in [2]) was inactive. Moreover, the result in the experiment with Hippocampal neurone [3] was inactive. In addition, in the experiment with Hippocampal neurone [4], the result was Active.

With `N[C@H]1[C@H](Oc2ccccc2C2=N[C@H](CO)CO2)O[C@H](CO)[C@@H](O)[C@@H]1O`, the outcome (in the experiment with A549; with Micrococcus luteus; in the experiment with Escherichia coli; with Staphylococcus aureus; in the experiment on Saccharomyces cerevisiae; in [2]) was inactive. Moreover, in the experiment with Hippocampal neurone [5], the outcome was inactive.

Turning to `O=C(NC(CO)CO)c1ccccc1O[C@@H]1O[C@H](CO)[C@@H](O)[C@H](O)[C@H]1O`, the outcome (in the experiment on A549; with Micrococcus luteus; in the experiment on Escherichia coli; in the experiment with Staphylococcus aureus; in the experiment with Saccharomyces cerevisiae; in experiment [2]) was inactive.

On to `OC[C@H]1O[C@@H](OC[C@@H]2COC(c3ccccc3O)=N2)[C@H](O)[C@@H](O)[C@@H]1O`, for which the result (in the experiment with A549; in the experiment on Micrococcus luteus; in the experiment with Escherichia coli; in the experiment with Staphylococcus aureus; with Saccharomyces cerevisiae; in experiment [2]) was inactive.

Regarding `C[C@H](CO)NC(=O)c1ccccc1O[C@@H]1O[C@H](CO)[C@@H](O)[C@H](O)[C@H]1N`, the result (with A549; in the experiment with Micrococcus luteus; in the experiment with Escherichia coli; in the experiment with Staphylococcus aureus; in the experiment on Saccharomyces cerevisiae; in experiment [2]) was inactive.

Take `O=CN(O)CCC[C@@H](NC(=O)[C@H](CO)NC(=O)[C@@H]1COC(c2ccccc2O[C@@H]2O[C@H](CO)[C@@H](O)[C@H](O)[C@H]2O)=N1)C(=O)NCCC(=O)N[C@@H]1CCCN(O)C1=O`: the outcome (in the experiment with A549; in the experiment on Micrococcus luteus; in the experiment on Escherichia coli; in the experiment on Staphylococcus aureus; in the experiment on Saccharomyces cerevisiae; in [2]) was inactive.

As for `C[C@@H](CO)NC(=O)c1ccccc1O`, the result (in the experiment with A549; with Micrococcus luteus; in the experiment with Escherichia coli; in the experiment with Staphylococcus aureus; in the experiment with Saccharomyces cerevisiae; in experiment [2]) was inactive.

Consider `N[C@H]1[C@H](Oc2ccccc2C2=N[C@H](C(=O)N[C@@H](CO)C(=O)N[C@H](CCCN(O)C=O)C(=O)NCCC(=O)N[C@@H]3CCCN(O)C3=O)CO2)O[C@H](CO)[C@@H](O)[C@@H]1O`, for which the result (with A549; in the experiment with Micrococcus luteus; in the experiment with Escherichia coli; with Staphylococcus aureus; with Saccharomyces cerevisiae; in experiment [2]) was inactive.

Turning to `NC(=O)[C@@H]1COC(c2ccccc2O)=N1`, the result (with A549; with Micrococcus luteus; with Escherichia coli; in the experiment on Staphylococcus aureus; in the experiment on Saccharomyces cerevisiae; in [2]) was inactive.

In the case of `C[C@@H](CO)NC(=O)c1ccccc1O[C@@H]1O[C@H](CO)[C@@H](O)[C@H](O)[C@H]1N`, the outcome (in the experiment with A549; in the experiment with Micrococcus luteus; in the experiment on Escherichia coli; in the experiment with Staphylococcus aureus; in the experiment with Saccharomyces cerevisiae; in experiment [2]) was inactive.

In the case of `O=CN(O)CCC[C@@H](NC(=O)[C@H](CO)NC(=O)[C@@H]1COC(c2ccccc2O)=N1)C(=O)NCCC(=O)N[C@@H]1CCCN(O)C1=O`, the result (in the experiment on A549; with Micrococcus luteus; in the experiment with Escherichia coli; with Staphylococcus aureus; with Saccharomyces cerevisiae; in [2]) was inactive.

Turning to `C[C@H](CO)NC(=O)c1ccccc1O[C@@H]1O[C@H](CO)[C@@H](O)[C@H](O)[C@H]1O`, the result (in the experiment with A549; in the experiment with Micrococcus luteus; with Escherichia coli; in the experiment with Staphylococcus aureus; in the experiment on Saccharomyces cerevisiae; in experiment [2]) was inactive.

Consider `OC[C@@H]1COC(c2ccccc2O)=N1`, for which the outcome (with A549; in the experiment on Micrococcus luteus; in the experiment with Escherichia coli; in the experiment on Staphylococcus aureus; in the experiment on Saccharomyces cerevisiae; in [2]) was inactive.

`O=C(NC(CO)CO)c1ccccc1O`: the outcome (in the experiment on A549; in the experiment with Micrococcus luteus; with Escherichia coli; in the experiment on Staphylococcus aureus; in the experiment with Saccharomyces cerevisiae; in experiment [2]) was inactive.

Turning to `N[C@H]1[C@H](Oc2ccccc2C(=O)NC(CO)CO)O[C@H](CO)[C@@H](O)[C@@H]1O`, the result (in the experiment on A549; in the experiment on Micrococcus luteus; in the experiment on Escherichia coli; with Staphylococcus aureus; in the experiment on Saccharomyces cerevisiae; in [2]) was inactive.
